Assay outcomes: PubChem, several laboratories
TRPC6 activator: activators of mouse TRPC6 channel; Q61143; HEK293-TRPC6 membrane potential dye fluorescence; active compounds read high; B-score at 10 µM; hit rate 0.13% among 310,000;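 active = B-score of the integrated fluorescence ratio above library mean plus 3 SD, and starting fluorescence ratio within library mean plus 5 SD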;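 also: higher score means more depolarization so channel activation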
TRPC4 inh: inhibitors of mouse TRPC4 channel; B-score at 10 µM; HEK293 TRPC4beta/mu-opioid, DAMGO-evoked Fluo4 calcium flux; active compounds read low; hit rate 0.39% among 300,000; Q9QUQ5; AID 2247;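 active = B-score over 3 SD under the library average, no early fluorescence shift, positive overall ratio signal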
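Assay system – HEK293 line stably carrying TRPC4beta and mu-opioid receptor · Doses – single dose · Detection – Fluo4 calcium-dye fluorescence, kinetic read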
TRPC4 potent: TRPC4 (mouse) allosteric potentiation; Q9QUQ5; HEK293 TRPC4beta/mu-opioid, DAMGO EC20, Fluo-4 Ca2+ flux; active compounds read high; B-score at 10 µM; hit rate 0.42% among 310,000;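 active = B-score of calcium response area above 5 SD of library B-scores, with initial fluorescence ratio within 5 SD of library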
TRPC4 agonist: opens the mouse TRPC4 cation channel. HEK293 TRPC4beta/mu-opioid, Fluo4 calcium fluorescence; active compounds read high. B-score at 10 µM. hit rate 0.49% among 310,000;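 active = B-score above 5 SD of library B-scores, and initial fluorescence ratio not above library mean plus 5 SD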;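 also: positive B-score marks a calcium rise read as TRPC4 activation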
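Assay system: HEK293 stable line with TRPC4beta plus mu-opioid receptor; schedule: 45 min room-temperature Fluo4 loading, 110 s read; technique: kinetic Fluo4 calcium fluorescence; evaluation: integrated baseline-normalised fluorescence ratio, converted to per-well B score; controls: buffer (low) and maximal DAMGO (high)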
TRPC6 inh: mouse TRPC6 channel inhibition; HEK293-TRPC6, membrane potential dye, ACh-evoked depolarization; active compounds read low; B-score at 10 µM; hit rate 1.1% among 310,000; AID 2553;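 active = B-score under library mean minus 3 SD, initial fluorescence not abnormally high, positive integrated signal ratio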;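 also: B-score derived from integrated fluorescence ratio over the kinetic read; more negative B-score means stronger inhibition of depolarization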
DSG3 Ab inh: blocks pemphigus antibody binding to human desmoglein-3 | hit rate 0.48% among 310,000 | P32926 | AID 588358 | binding (percent of control), % at 10 µM | DSG3-coupled beads, scFv-anti-DSG3-GFP binding, flow cytometry; active compounds read low;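 active = binding more than 3 SD below its plate's average and above zero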;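 also: hits lower antibody fragment binding to DSG3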
Target sequence (P32926 whole entry, looked up, the tested form may be a part): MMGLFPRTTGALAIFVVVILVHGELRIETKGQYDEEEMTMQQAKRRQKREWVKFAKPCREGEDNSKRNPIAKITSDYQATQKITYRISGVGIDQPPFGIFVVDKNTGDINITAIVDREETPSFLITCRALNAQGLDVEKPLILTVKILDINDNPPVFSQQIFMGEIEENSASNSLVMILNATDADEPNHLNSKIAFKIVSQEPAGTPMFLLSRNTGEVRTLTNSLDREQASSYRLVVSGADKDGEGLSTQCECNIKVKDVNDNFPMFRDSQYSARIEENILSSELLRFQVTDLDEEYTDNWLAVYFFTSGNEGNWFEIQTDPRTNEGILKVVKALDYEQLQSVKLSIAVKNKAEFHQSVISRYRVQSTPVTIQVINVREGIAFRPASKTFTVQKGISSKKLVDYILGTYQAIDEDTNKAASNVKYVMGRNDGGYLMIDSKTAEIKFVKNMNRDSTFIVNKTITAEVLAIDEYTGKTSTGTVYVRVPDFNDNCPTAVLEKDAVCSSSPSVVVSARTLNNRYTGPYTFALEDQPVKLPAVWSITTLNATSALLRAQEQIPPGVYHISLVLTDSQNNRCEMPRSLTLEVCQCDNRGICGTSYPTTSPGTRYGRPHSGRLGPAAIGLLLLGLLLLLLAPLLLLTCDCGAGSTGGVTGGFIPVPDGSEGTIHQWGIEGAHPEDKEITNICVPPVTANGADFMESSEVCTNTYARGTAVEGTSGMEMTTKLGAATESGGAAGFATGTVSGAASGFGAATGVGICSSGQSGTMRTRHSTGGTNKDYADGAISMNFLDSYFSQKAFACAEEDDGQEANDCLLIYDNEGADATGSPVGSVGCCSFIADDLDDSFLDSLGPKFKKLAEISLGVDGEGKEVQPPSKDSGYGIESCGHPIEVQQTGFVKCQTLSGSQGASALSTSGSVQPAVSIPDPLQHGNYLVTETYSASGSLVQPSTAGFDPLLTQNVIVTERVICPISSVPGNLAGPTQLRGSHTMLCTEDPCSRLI
TRPC4 sel inh 2: mouse TRPC4 off-target activity of TRPC6 inhibitors, second screen; shares compounds with TRPC6 inh; HEK293 TRPC4/MOR, membrane potential dye fluorescence; channel activated by saturating DAMGO dose; inhibition, % at 10 µM; hit rate 42% among 920;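 active = compounds whose fluorescence signal differed from control wells by over 3 SD, either direction, in both duplicate plates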
TRPC4 spec: mouse TRPC4 off-target activity of TRPC6 inhibitors | hit rate 61% among 920 | HEK293 TRPC4/mu-opioid, membrane potential fluorescence | shares compounds with TRPC6 inh | activity change, negative = inhibition, % at 10 µM;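 active = rise or fall in signal beyond 3 SD of buffer-only wells in both replicate plates, either sign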;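 also: integrated kinetic ratio of fluorescence range over baseline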
HEK293 MPD ctr 2-1: parental HEK293 nonspecific activity of TRPC6 inhibitors, second screen; parental HEK293 membrane potential dye fluorescence; maximal acetylcholine challenge after compound addition; shares compounds with TRPC6 inh; signal change vs control, % at 10 µM; hit rate 31% among 920; AID 2779;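 active = membrane potential signal moving either way by over 3 SD of the maximum-effect control, in both duplicate plates, meaning non-specific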
HEK293 MPD ctr-1: checks TRPC6 inhibitor effects in parental HEK293 cells | shares compounds with TRPC6 inh | hit rate 60% among 920 | parental HEK293 membrane potential dye fluorescence | membrane potential signal change, % at 10 µM;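 active = membrane potential signal shifting up or down by more than 3 SD of buffer-only wells, on both duplicate plates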
HEK293 MPD ctr-2: counter-screen for TRPC6 modulators: effect in parental HEK293 cells | shares compounds with TRPC6 inh | membrane potential dye fluorescence | membrane potential signal change, % at 10 µM | hit rate 51% among 2,400 | AID 488924;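 active = membrane potential signal moves up or down beyond 5 SD from buffer-only wells, on both duplicate plates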
HEK293 MPD ctr 2-2: parental HEK293 nonspecific activity of TRPC6 modulators, second screen; shares compounds with TRPC6 inh; membrane potential dye fluorescence; after compound, maximal acetylcholine stimulation; inhibition, % at 10 µM; hit rate 14% among 2,400; AID 488926;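 active = membrane potential signal drops by more than 5 SD from the mean control signal, in both duplicate plates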
TRPC4 ctr mod: tests whether TRPC6 modulators also affect mouse TRPC4; HEK293 TRPC4/mu-opioid, membrane potential fluorescence; shares compounds with TRPC6 inh; AID 488927; hit rate 69% among 2,400; percent change from control (negative = decrease, positive = increase), % at 10 µM;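 active = membrane potential signal moved up or down beyond 5 SD of buffer control wells, in both duplicate plates, actives on both sides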
TRPC4/MOR inh 2: second check of whether TRPC6 modulators also affect mouse TRPC4; shares compounds with TRPC6 inh; HEK293 TRPC4/mu-opioid, membrane potential dye fluorescence; stimulated with maximal-effect DAMGO; AID 488928; hit rate 55% among 2,400; inhibition, % at 10 µM;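 active = drop in membrane potential signal beyond 5 SD of the control wells in both duplicate plates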;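 also: TRPC4 counter screen for TRPC6 hits run under conditions tuned for TRPC6 not TRPC4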
TRPC6 inh conf: mouse TRPC6 inhibitor confirmation. shares compounds with TRPC6 inh. HEK293-TRPC6, membrane potential dye, ACh-evoked depolarization. inhibition, % at 10 µM. hit rate 43% among 3,300. AID 488960;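 active = fluorescence ratio falls more than 5 SD below the full-stimulation control mean, in both duplicate runs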;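 also: integrated fluorescence ratio of peak minus minimum over baseline after agonist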
TRPC6 act conf: mouse TRPC6 activator confirmation; shares compounds with TRPC6 inh; HEK293-TRPC6 membrane potential dye fluorescence, FDSS; activation, % at 10 µM; hit rate 11% among 2,800;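 active = ratio signal rise beyond 5 SD above unstimulated control wells' mean, seen in both duplicate runs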
Of the large screens only hits and unclear results are named; the others gave an inactive call (follow-up assays come after a bar, where shown). Hits are enriched below; roughly 2.5% of the tested compounds scored in any of these assays.

N#Cc1c(-c2cccs2)nc(SCC(=O)c2cccs2)[nH]c1=O	TRPC6 activator 12 | HEK293 MPD ctr-2 114% | HEK293 MPD ctr 2-2 inactive | TRPC4 ctr mod 26% | TRPC4/MOR inh 2 inactive | TRPC6 inh conf inactive | TRPC6 act conf 40%
Cc1ccccc1C(=O)NC1CC(C)(C)NC(C)(C)C1	none
Cc1nn(CC(=O)NC(=O)c2ccccc2)c(C)c1[N+](=O)[O-]	none (no result: TRPC6 activator, TRPC4 inh, TRPC4 potent, TRPC4 agonist, TRPC6 inh)
CC(C)CN(Cc1cc(=O)oc2cc3c(cc12)CCCC3)CC(C)C	none
COc1ccc(CCn2c(=N)c(C(=O)NCC3CCCO3)cc3c(=O)n4ccccc4nc32)cc1 (configuration not stated)	TRPC6 inh -5.8 | HEK293 MPD ctr-2 -82.5% | HEK293 MPD ctr 2-2 inactive | TRPC4 ctr mod -22.0% | TRPC4/MOR inh 2 60.0% | TRPC6 inh conf 58.0% | TRPC6 act conf inactive
O=C(c1ccc([N+](=O)[O-])cc1)N(Cc1ccc(Br)cc1)N1C(=O)CCCC1=O	TRPC6 activator 16, TRPC4 agonist 45, TRPC6 inh -9.8 | HEK293 MPD ctr-2 458% | HEK293 MPD ctr 2-2 186% | TRPC4 ctr mod 38% | TRPC4/MOR inh 2 34% | TRPC6 inh conf 68% | TRPC6 act conf 100%
O=C(Nc1ccc(F)cc1)C(Sc1nc2ccccc2[nH]1)c1ccccc1 (configuration not stated)	none (no result: DSG3 Ab inh)
CCOc1cc(S(=O)(=O)N2CCCCCC2)ccc1F	TRPC6 inh -6.7 | TRPC4 sel inh 2 inactive | TRPC4 spec inactive | HEK293 MPD ctr 2-1 inactive | HEK293 MPD ctr-1 inactive | TRPC6 inh conf inactive | TRPC6 act conf inactive
COc1cccc(OCC(O)CN2CCC(CN3C(=O)c4cccc5cccc(c45)C3=O)CC2)c1 (configuration not stated)	TRPC6 inh -10.2 | TRPC4 sel inh 2 62.0% | TRPC4 spec -14.0% | HEK293 MPD ctr 2-1 inactive | HEK293 MPD ctr-1 -138.0% | TRPC6 inh conf inactive | TRPC6 act conf inactive
Cc1nn(CC(=O)Nc2cccnc2)c(C)c1[N+](=O)[O-]	none
O=C(CCn1c(=O)[nH]c2ccsc2c1=O)N1CCN(c2cccc(Cl)c2)CC1	TRPC6 activator 15, TRPC6 inh -13 | HEK293 MPD ctr-2 inactive | HEK293 MPD ctr 2-2 inactive | TRPC4 ctr mod inactive | TRPC4/MOR inh 2 inactive | TRPC6 inh conf 56% | TRPC6 act conf 94%
Brc1ccc(Oc2ncc(CN3CCN(c4ccccc4)CC3)s2)cc1	TRPC6 inh -5.39 (no result: DSG3 Ab inh) | HEK293 MPD ctr-2 inactive | HEK293 MPD ctr 2-2 inactive | TRPC4 ctr mod inactive | TRPC4/MOR inh 2 inactive | TRPC6 inh conf inactive | TRPC6 act conf inactive
COc1cccc(OCc2cc(C(=O)N(Cc3ccccc3)CC3CC3)no2)c1	TRPC6 inh -5.2 (no result: DSG3 Ab inh) | HEK293 MPD ctr-2 131% | HEK293 MPD ctr 2-2 inactive | TRPC4 ctr mod 26% | TRPC4/MOR inh 2 inactive | TRPC6 inh conf inactive
CCn1c2ccc(F)cc2c2nnc(SCCN3CCCCC3)nc21	TRPC6 inh -5.77 | HEK293 MPD ctr-2 -78.0% | HEK293 MPD ctr 2-2 inactive | TRPC4 ctr mod 36.0% | TRPC4/MOR inh 2 80.5% | TRPC6 inh conf inactive | TRPC6 act conf inactive
COc1c(C)cc(S(=O)(=O)NCc2ccco2)c(C)c1C	none
N=c1c2c(-c3ccccc3)c(-c3ccccc3)n(Cc3ccco3)c2ncn1CCCO	TRPC6 inh -5.1 | HEK293 MPD ctr-2 150% | HEK293 MPD ctr 2-2 inactive | TRPC4 ctr mod 20% | TRPC4/MOR inh 2 76% | TRPC6 inh conf inactive
C[C@@H]1CN([C@H](C)CO)C(=O)CCCn2nncc2CO[C@H]1CN(C)Cc1ccc(-c2ccccc2)cc1	none (no result: TRPC6 activator, TRPC4 inh, TRPC4 potent, TRPC4 agonist, TRPC6 inh)
O=C(Nc1sc2c(c1C(=O)NCC(O)CO)CCCC2)c1ccccc1 (configuration not stated)	none
Cc1ccc(C)c(-c2csc(N)c2C(=O)OC(C)C)c1	none
Clc1ccc2c(N3CCOCC3)ccnc2c1	none
CN(CCNC(=O)c1cc2c(=O)n(C)c3ccccc3c2n1C)Cc1ccccc1	TRPC6 inh -5.2 | HEK293 MPD ctr-2 inactive | HEK293 MPD ctr 2-2 inactive | TRPC4 ctr mod inactive | TRPC4/MOR inh 2 56% | TRPC6 inh conf inactive | TRPC6 act conf inactive
CCCN(CCC)c1nc(-c2ccccn2)nc2ccccc12	TRPC6 inh -5.55 | HEK293 MPD ctr-2 inactive | HEK293 MPD ctr 2-2 77.5% | TRPC4 ctr mod inactive | TRPC4/MOR inh 2 67.5% | TRPC6 inh conf 76.0% | TRPC6 act conf inactive
NC(=O)C1CCN(C(=O)c2ccccc2SCC(=O)NCC2CCCCC2)CC1	none (no result: DSG3 Ab inh)
O=C(O)c1nccnc1C(=O)Nc1ccc(S(=O)(=O)N2CCOCC2)cc1	none
CCOC(=O)Cn1c(=O)oc2cc(S(=O)(=O)N(C)c3cccc(C)c3)ccc21	none
CCC(=O)c1c[nH]c(C(=O)NCCCN2CCOCC2)c1	none
C=CCc1ccccc1OCCCCN1CCCC1	none
COc1ccc(NC(=O)CN(c2ccc(C)cc2)S(=O)(=O)c2c(C)nn(C)c2C)cc1	none
COc1cc(C(=O)OCC(=O)Nc2ccc(C)cc2)cc(OC)c1OC	none
